Measured values published in ChEMBL document CHEMBL4428107 (Bioorg Med Chem, 2016).
pIC50: −log10 of the molar value.

Tests used:
Histone deacetylase 2 = Histone deacetylase 2 (Homo sapiens, UniProt Q92769); assay: Inhibition of full length recombinant human HDAC2 expressed in baculovirus expression system using fluorogenic peptide RHKK(Ac) as substrate by fluorescence assay
HCT-116 = assay: Antiproliferative activity against human HCT116 cells assessed as reduction in cell viability after 72 hrs by MTS-PMS assay; format: functional; settings: Homo sapiens, HCT-116, 72 h
Procedure, shortened: (§1)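 MTS-PMS viability test. Cells were seeded at 3,000/well and left 24 h at 37 °C, 5% CO2, then exposed to compound for 72 h. Screening was at 50 μM for HCT116 and MCF-7 and […], with final DMSO ≤1%. MTS:PMS was mixed 20:1, added for 3 h, and absorbance read at 490 nm. At least two independent runs were done, each in triplicate.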

MCF7 = assay: Antiproliferative activity against human MCF7 cells assessed as reduction in cell viability after 72 hrs by MTS-PMS assay; settings: MCF7, 72 h
MDA-MB-231 = assay: Antiproliferative activity against human MDA-MB-231 cells assessed as reduction in cell viability after 72 hrs by MTS-PMS assay; format: functional; settings: MDA-MB-231, 72 h; procedure, shortened: as §1
MOLT-4 = assay: Antiproliferative activity against human MOLT4 cells assessed as reduction in cell viability after 70 hrs by Quanti-blue assay; format: functional; settings: Homo sapiens, MOLT-4, 70 h
Procedure, shortened: (§2)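 Quanti-Blue viability kit. HuT-78 and Molt-4 cells were grown in RPMI-1640 and seeded at 10^5 cells/mL. Compounds were screened at 50 μM for 70 h, with detection reagent present for the final 2 h. Fluorescence was read at ex 530/em 590 nm. IC50 from dose-response came from linear regression. Three independent runs.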

HuT78 = assay: Antiproliferative activity against human HUT78 cells assessed as reduction in cell viability after 70 hrs by Quanti-blue assay; format: functional; settings: Homo sapiens, HuT78, 70 h; procedure, shortened: as §2
[1] = Antiproliferative activity against human PBMC assessed as reduction in cell viability after 70 hrs by Quanti-blue assay; format: cell-based
Procedure, shortened: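 QB fluorescence viability assay; hPBMCs purified by density centrifugation from purchased human blood, stored frozen, resuspended in RPMI-1640 with 10% heat-inactivated FBS, HEPES, pyruvate, non-essential amino acids and BME; seeded at 10^6 cells/mL. Compounds at 50 μM, 70 h plus 2 h with detection reagent; λex 530/λem 590 nm. Three independent repeats.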

[2] = Immunomodulatory activity in human TALL-104 cells assessed as effect on degranulation by measuring augmentation of CD3-stimulated anti-LAMP fluorescence at 100 uM preincubated for 30 mins followed by anti-LAMP addition and incubated for 50 mins in the dark by flow cytometric analysis relative to control; format: functional

Histone deacetylase 2, sequence (Q92769 whole entry): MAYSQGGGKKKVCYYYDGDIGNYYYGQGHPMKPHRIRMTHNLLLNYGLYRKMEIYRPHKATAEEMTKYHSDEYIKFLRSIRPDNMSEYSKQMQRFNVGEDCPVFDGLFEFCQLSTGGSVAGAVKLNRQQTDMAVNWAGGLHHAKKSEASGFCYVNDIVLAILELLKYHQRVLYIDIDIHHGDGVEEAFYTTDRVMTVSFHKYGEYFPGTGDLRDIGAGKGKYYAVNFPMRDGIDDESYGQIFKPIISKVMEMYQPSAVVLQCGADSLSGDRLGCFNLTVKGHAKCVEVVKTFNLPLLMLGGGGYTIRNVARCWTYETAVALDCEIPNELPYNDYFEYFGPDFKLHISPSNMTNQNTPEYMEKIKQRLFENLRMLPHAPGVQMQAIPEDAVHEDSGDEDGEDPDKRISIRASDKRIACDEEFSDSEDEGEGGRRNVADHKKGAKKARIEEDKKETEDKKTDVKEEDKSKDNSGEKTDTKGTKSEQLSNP

With `CCOC(=O)NCCCC(=O)NCCc1cccc(F)c1` the pIC50 (Histone deacetylase 2) was under 6.00, the GI50 (HCT-116) was over 50 µM and the GI50 (MCF7) was over 50 µM. For the same compound, the GI50 (MDA-MB-231) was over 50 µM, the GI50 (MOLT-4) was over 50 µM and the GI50 (HuT78) was over 50 µM. For the same compound, the GI50 at 70 h [1] was over 50 µM and the Activity [2] was 90%.

For `C#CCOC(=O)NCCCC(=O)NCCc1ccccc1`, the pIC50 (Histone deacetylase 2) was under 6.00, the GI50 (HCT-116) was over 50 µM and the GI50 (MCF7) was over 50 µM. For the same compound, the GI50 (MDA-MB-231) was over 50 µM, the GI50 (MOLT-4) was over 50 µM and the GI50 (HuT78) was over 50 µM. It also gave a GI50 at 70 h [1] of over 50 µM and an Activity [2] of 105%.

With `CCOC(=O)NCCCC(=O)N[C@@H](Cc1ccccc1)C(=O)OC` the pIC50 (Histone deacetylase 2) was under 6.00, the GI50 (HCT-116) was over 50 µM and the GI50 (MCF7) was over 50 µM. The GI50 (MDA-MB-231) was over 50 µM, the GI50 (MOLT-4) was over 50 µM and the GI50 (HuT78) was over 50 µM. For the same compound, the GI50 at 70 h [1] was over 50 µM and the Activity [2] was 90%.

Compound `C=CCOC(=O)NCCCC(=O)NCCc1ccccc1` has a pIC50 (Histone deacetylase 2) of under 6.00, a GI50 (HCT-116) of over 50 µM and a GI50 (MCF7) of over 50 µM. The GI50 (MDA-MB-231) was over 50 µM, the GI50 (MOLT-4) was over 50 µM and the GI50 (HuT78) was over 50 µM. It also gave a GI50 at 70 h [1] of over 50 µM and an Activity [2] of 87%.

Compound `CCOC(=O)NCCCC(=O)Nc1ccc(CO[Si](C)(C)C(C)(C)C)cc1` has a pIC50 (Histone deacetylase 2) of under 6.00, a GI50 (HCT-116) of over 50 µM and a GI50 (MCF7) of 23.7 µM. It also gave a GI50 (MDA-MB-231) of over 50 µM, a GI50 (MOLT-4) of over 50 µM and a GI50 (HuT78) of over 50 µM. It also gave a GI50 at 70 h [1] of over 50 µM and an Activity [2] of 126%.

`O=C(CCCNC(=O)N1CCCC1=O)NCCc1ccccc1` showed a pIC50 (Histone deacetylase 2) of under 6.00, a GI50 (HCT-116) of over 50 µM and a GI50 (MCF7) of over 50 µM. The GI50 (MDA-MB-231) was over 50 µM, the GI50 (MOLT-4) was over 50 µM and the GI50 (HuT78) was over 50 µM. The GI50 at 70 h [1] was over 50 µM and the Activity [2] was 95%.

Compound `CCOC(=O)NCCCCC(=O)NCCc1ccccc1` has a pIC50 (Histone deacetylase 2) of under 6.00, a GI50 (HCT-116) of over 50 µM and a GI50 (MCF7) of over 50 µM. For the same compound, the GI50 (MDA-MB-231) was over 50 µM, the GI50 (MOLT-4) was over 50 µM and the GI50 (HuT78) was over 50 µM. For the same compound, the GI50 at 70 h [1] was over 50 µM and the Activity [2] was 83%.

`CC(=O)NCCCC(=O)NCCc1ccccc1` gave a pIC50 (Histone deacetylase 2) of under 6.00, a GI50 (HCT-116) of over 50 µM and a GI50 (MCF7) of over 50 µM. It also gave a GI50 (MDA-MB-231) of over 50 µM, a GI50 (MOLT-4) of over 50 µM and a GI50 (HuT78) of over 50 µM. For the same compound, the GI50 at 70 h [1] was over 50 µM and the Activity [2] was 83%.

`CCCCOC(=O)NCCCC(=O)NCCc1ccccc1` showed a pIC50 (Histone deacetylase 2) of under 6.00, a GI50 (HCT-116) of over 50 µM and a GI50 (MCF7) of over 50 µM. It also gave a GI50 (MDA-MB-231) of over 50 µM, a GI50 (MOLT-4) of over 50 µM and a GI50 (HuT78) of over 50 µM. It also gave a GI50 at 70 h [1] of over 50 µM and an Activity [2] of 101%.

`O=C(CCCCCCC(=O)Nc1ccccc1)NO` [VORINOSTAT] gave a GI50 (MCF7) of 29.1 µM.

Work on `CC(C)(C)CC(=O)NCCCC(=O)NCCc1ccccc1` yielded a pIC50 (Histone deacetylase 2) of under 6.00, a GI50 (HCT-116) of over 50 µM and a GI50 (MCF7) of over 50 µM. The GI50 (MDA-MB-231) was over 50 µM, the GI50 (MOLT-4) was over 50 µM and the GI50 (HuT78) was over 50 µM. For the same compound, the GI50 at 70 h [1] was over 50 µM and the Activity [2] was 73%.

In the case of `O=C(CCCNC(=O)c1ccccc1)NCCc1ccccc1`, the pIC50 (Histone deacetylase 2) was under 6.00, the GI50 (HCT-116) was over 50 µM and the GI50 (MCF7) was over 50 µM. For the same compound, the GI50 (MDA-MB-231) was over 50 µM, the GI50 (MOLT-4) was over 50 µM and the GI50 (HuT78) was over 50 µM. For the same compound, the GI50 at 70 h [1] was over 50 µM and the Activity [2] was 85%.

`CCOC(=O)NCCc1ccccc1` gave a pIC50 (Histone deacetylase 2) of under 6.00, a GI50 (HCT-116) of over 50 µM and a GI50 (MCF7) of over 50 µM. The GI50 (MDA-MB-231) was over 50 µM, the GI50 (MOLT-4) was over 50 µM and the GI50 (HuT78) was over 50 µM. For the same compound, the GI50 at 70 h [1] was over 50 µM and the Activity [2] was 90%.

With `CCC(=O)NCCCC(=O)NCCc1ccccc1` the pIC50 (Histone deacetylase 2) was under 6.00, the GI50 (HCT-116) was over 50 µM and the GI50 (MCF7) was over 50 µM. The GI50 (MOLT-4) was over 50 µM, the GI50 (HuT78) was over 50 µM and the GI50 at 70 h [1] was over 50 µM. The Activity [2] was 91%.

With `CCOC(=O)NCCCCCC(=O)Nc1ccccc1` the pIC50 (Histone deacetylase 2) was under 6.00, the GI50 (HCT-116) was over 50 µM and the GI50 (MCF7) was over 50 µM. For the same compound, the GI50 (MDA-MB-231) was over 50 µM, the GI50 (MOLT-4) was over 50 µM and the GI50 (HuT78) was over 50 µM. For the same compound, the GI50 at 70 h [1] was over 50 µM.
